Results as given in ChEMBL document CHEMBL4138301, “Discovery of Tetralones as Potent and Selective Inhibitors of Acyl-CoA:Diacylglycerol Acyltransferase 1” (ACS Med Chem Lett, 2018).
In brackets after ≈: the same amount, converted by molar mass.

Key:
[1] = Kinetic solubility of the compound in pION buffer at pH 7.4 measured after 18 hrs; format: physicochemical; conditions: read-out: Kinetic_solubility
[2] = Oral bioavailability in Sprague-Dawley rat at 2 mg/kg; format: ADME, organism-based; conditions: in vivo
Outline: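 Male animals, n = 3 per species: C57BL/6J mouse at 2.2 mg/kg IV and 2.7 mg/kg PO; Sprague–Dawley rat at 1 mg/kg IV and 2 mg/kg PO; Beagle dog at 1.8 mg/kg IV and 5.3 mg/kg PO. Plasma clearance, Vss, IV half-life and oral %F were derived from the plasma profiles.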

[3] = target: T1, Diacylglycerol O-acyltransferase 1 (Mus musculus) (UniProt Q9Z2A7); assay: Inhibition of DGAT1 in mouse C2C12 cells at 300 nM using [14C] oleic acid as substrate measured after 20 mins by phosphorimaging method relative to control; format: cell-based
T1 sequence (whole entry): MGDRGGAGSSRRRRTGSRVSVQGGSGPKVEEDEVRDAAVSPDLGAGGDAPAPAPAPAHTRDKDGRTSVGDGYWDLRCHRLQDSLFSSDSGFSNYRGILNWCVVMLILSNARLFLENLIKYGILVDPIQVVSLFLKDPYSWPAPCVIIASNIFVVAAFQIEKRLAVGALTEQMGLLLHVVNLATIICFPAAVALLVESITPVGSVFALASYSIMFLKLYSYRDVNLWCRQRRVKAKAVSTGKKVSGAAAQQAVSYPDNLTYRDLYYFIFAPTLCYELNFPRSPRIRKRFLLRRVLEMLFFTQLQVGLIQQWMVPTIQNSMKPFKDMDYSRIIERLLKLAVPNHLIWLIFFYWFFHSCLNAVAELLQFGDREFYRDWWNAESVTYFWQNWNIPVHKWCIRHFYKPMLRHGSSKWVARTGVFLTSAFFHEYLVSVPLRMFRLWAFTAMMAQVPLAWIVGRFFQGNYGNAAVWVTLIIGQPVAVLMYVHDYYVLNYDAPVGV

[4] = target: Diacylglycerol O-acyltransferase 1 (Homo sapiens) (UniProt O75907); assay: Inhibition of recombinant human DGAT1 expressed in baculovirus infected Sf9 insect microsomal membranes at 10 uM using C10-DAG and C10-CoA as substrate pretreated for 15 mins followed by substrate addition measured after 60 mins by CPM dye based fluorescence assay relative to control
Chain of Diacylglycerol O-acyltransferase 1 (Homo sapiens) (O75907 whole entry): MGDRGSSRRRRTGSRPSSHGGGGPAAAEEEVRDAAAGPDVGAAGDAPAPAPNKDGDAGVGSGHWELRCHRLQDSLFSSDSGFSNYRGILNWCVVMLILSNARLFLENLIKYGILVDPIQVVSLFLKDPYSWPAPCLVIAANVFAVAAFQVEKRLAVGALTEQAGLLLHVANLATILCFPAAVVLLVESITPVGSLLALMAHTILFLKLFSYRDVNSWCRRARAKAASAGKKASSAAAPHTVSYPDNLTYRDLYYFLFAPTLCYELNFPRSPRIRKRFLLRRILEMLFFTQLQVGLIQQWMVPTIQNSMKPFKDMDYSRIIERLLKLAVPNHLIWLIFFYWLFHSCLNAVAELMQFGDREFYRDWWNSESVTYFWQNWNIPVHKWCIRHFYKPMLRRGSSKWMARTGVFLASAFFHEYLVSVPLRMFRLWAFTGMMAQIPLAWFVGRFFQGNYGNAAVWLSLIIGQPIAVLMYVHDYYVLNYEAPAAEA

solubility kinetic at 18 h [1]	further results	Compound
103 µg/mL (≈ 233 µM)	–	Cc1cccc(NC(=O)Nc2ccc(-c3ccc4c(c3)CCC(C)(CC(=O)O)C4=O)cc2)c1 (stereo not given)
75 µg/mL (≈ 162 µM)	–	CC1(CC(=O)O)CCc2cc(-c3ccc(NC(=O)Nc4cccc(Cl)c4)cc3)ccc2C1=O (stereo not given)
125 µg/mL (≈ 244 µM)	bioavailability [2]: 51%	CC[C@@]1(CC(=O)O)CCc2cc(-c3ccc(NC(=O)Nc4ccc(F)c(F)c4)cc3Cl)ccc2C1=O
101 µg/mL (≈ 212 µM)	–	CCC1(CC(=O)O)CCc2cc(-c3ccc(NC(=O)Nc4cccc(Cl)c4)cc3)ccc2C1=O (stereo not given)
39 µg/mL (≈ 76.4 µM)	inhibition [3]: 62%	CCC1(CC(=O)O)CCc2cc(-c3ccc(NC(=O)Nc4cccc(C(F)(F)F)c4)cc3)ccc2C1=O (racemic)
74 µg/mL (≈ 162 µM)	–	CCCC1(CC(=O)O)CCc2cc(-c3ccc(NC(=O)Nc4ccccc4)cc3)ccc2C1=O (stereo not given)
72 µg/mL (≈ 145 µM)	–	CC1(CC(=O)O)CCc2cc(-c3ccc(NC(=O)Nc4cccc(C(F)(F)F)c4)cc3)ccc2C1=O (stereo not given)
88 µg/mL (≈ 172 µM)	inhibition [3]: 27%	CC[C@]1(CC(=O)O)CCc2cc(-c3ccc(NC(=O)Nc4cccc(C(F)(F)F)c4)cc3)ccc2C1=O
6 µg/mL (≈ 13.1 µM)	–	CCC1(CC(=O)O)CCc2cc(-c3ccc(NC(=O)Nc4cccc(C)c4)cc3)ccc2C1=O (stereo not given)
56 µg/mL (≈ 98.9 µM)	bioavailability [2]: 25%	O=C(O)C[C@]1(CC(F)(F)F)CCc2cc(-c3cnc(NC(=O)Nc4cccc(C(F)(F)F)c4)cn3)ccc2C1=O
0.4 µg/mL (≈ 0.839 µM)	–	CC[C@]1(CC(=O)O)CCc2cc(-c3ccc(NC(=O)Nc4ccc(Cl)cc4)cc3)ccc2C1=O
31 µg/mL (≈ 71.7 µM)	inhibition [4]: 84%	O=C(O)CC1(F)CCc2cc(-c3ccc(NC(=O)Nc4ccccc4)cc3)ccc2C1=O (stereo not given)
46 µg/mL (≈ 90.1 µM)	–	CCC1(CC(=O)O)CCc2cc(-c3ccc(NC(=O)Nc4ccc(C(F)(F)F)cc4)cc3)ccc2C1=O (stereo not given)
38 µg/mL (≈ 82.5 µM)	–	CCC1(CC(=O)O)CCc2cc(-c3ccc(NC(=O)Nc4cccc(F)c4)cc3)ccc2C1=O (stereo not given)
54 µg/mL (≈ 126 µM)	–	CC1(CC(=O)O)CCc2cc(-c3ccc(NC(=O)Nc4ccccc4)cc3)ccc2C1=O (stereo not given)
